Data as given in publication PMC8361981 (Chemistry (Weinheim an Der Bergstrasse, Germany), 2021).

Columns and labels:
[1] = target: recombinant HIV-1 IIIB gp120 (Human immunodeficiency virus type 1 group M subtype B, UniProt P04578); assay: Surface plasmon resonance; assay type: binding
Procedure, shortened: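 Recombinant HIV-1 IIIB gp120, produced in Chinese hamster ovary cells, was immobilised as a monomer on a sensor chip. Test compound was passed over at 0.1–6.25 μM in two-fold dilution steps. Real-time binding responses were fitted to a 1:1 Langmuir model to obtain affinity and kinetic constants.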

HIV-1 (NL4.3) = assay: Anti-HIV-1; assay type: cell-based; conditions: for EC50: Human immunodeficiency virus 1, CD4+ T cell, read-out: EC50 HIV-1/NL4.3
HIV-2 (ROD) = assay: Anti-HIV-2; assay type: cell-based; conditions: Human immunodeficiency virus 2, CD4+ T cell, read-out: EC50 HIV-2/ROD
[2] = Cytotoxicity in MT-4 cells; assay type: cell-based; conditions: human
Procedure, shortened: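 Cytostatic read-out alongside the HIV cytopathicity assay. CC50 is the concentration that inhibits CD4 T cell proliferation by 50 %. Selectivity index is CC50/EC50.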

[3] = Cell viability of compound-treated, uninfected RD cells; assay type: cell-based; conditions: human, uninfected rhabdomyosarcoma (RD) cells
Procedure, shortened: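 Compound-treated, uninfected RD cells run in a setup parallel to the EV71 BrCr cytopathic-effect reduction assay in RD cells. CC50 is the concentration giving a 50 % reduction in cell viability. Selectivity index is CC50/EC50.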

[4] = test system: EV71 BrCr laboratory-adapted strain; assay: Anti-EV71 assay, BrCr laboratory-adapted strain in RD cells; assay type: cell-based, Enterovirus A71
Procedure, shortened: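 Enterovirus A71 BrCr (laboratory-adapted) was grown in rhabdomyosarcoma (RD) cells with test compound. EC50 is the concentration reducing virus-induced cytopathic effect by 50%. CC50 is the 50% loss of viability in compound-treated, uninfected RD cells run in a similar setup. SI = CC50/EC50.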

Row | Structure (SMILES) | Kd [1] | kd ([1]; SPR, 1:1 Langmuir model, four replicates, 25 °C) | binding to gp120 (in words) ([1]; SPR, concentration-dependent) | kon ([1]; read-out: ka) | EC50 (HIV-1 (NL4.3)) | SI selectivity index (CC50/EC50) (HIV-1 (NL4.3); anti-HIV, Table 1) | EC50 (HIV-2 (ROD)) | CC50 at 5 days [2] | CC50 at 3 days [3] | SI selectivity index (CC50/EC50) ([4]; EV71 BrCr in RD cells, Table 3) | EC50 ([4]; Enterovirus A, EV71, RD, read-out: EC50 EV71 BrCr)
1 | CN[C@@H]1[C@H](O[C@@H]2OC[C@@H](O)[C@H](O)[C@H]2O)[C@@H](O)[C@H](O[C@H]2c3cc(C)c(C(=O)N[C@H](C)C(=O)O)c(O)c3-c3c(cc4c(c3O)C(=O)c3cc(OC)cc(O)c3C4=O)[C@@H]2O)O[C@@H]1C [Pradimicin A (PRM‐A), Pradimicin A] | 6.52 ± 0.11 µM | 12.64±2.92 (10^−3)(1/s) | binds to gp120 | 1930 ± 420 M⁻¹ s⁻¹ | 3.3 ± 1.2 µM | > 30.3 | 5.9 ± 3.7 µM | > 100 µM | – | – | –
2 | CCOC(=O)c1ccc(OCCC2CCN(c3ccc(C)nn3)CC2)cc1 [Pirodavir] | – | – | – | – | – | – | – | – | > 100 µM | >333 | 0.3 ± 0.1 µM
3 | C[C@H](Cn1cnc2c(N)ncnc21)OCP(=O)(O)O [Tenofovir (PMPA), Tenofovir] | – | – | – | – | 4.74 µM | – | 1 µM | > 100 µM | – | – | –
